Results published in ChEMBL document CHEMBL1127746, “Alpha-spirocyclopentyl- and alpha-spirocyclopropyl-gamma-butyrolactones: conformationally constrained derivatives of anticonvulsant and convulsant alpha,alpha-disubstituted gamma-butyrolactones” (J Med Chem, 1994).

What was measured:
[1] = target: GABA-A receptor; anion channel; assay: Dissociation constant from displacement of 35[S]-TBPS binding from picrotoxinin (GABA-A) receptor of rat cerebral cortex; assay type: tissue-based
Outline: (§1)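 Saturation binding on rat cerebral cortex membranes in 50 mM Tris-citrate using 1-300 nM 35[S]-TBPS with test compound near its IC50, triplicate, 90 min at 25 °C. Filtration and scintillation counting. Kd and Bmax from Scatchard analysis; two or three experiments.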

[2] = Toxic dose at which 50% of the mice failed the rotarod neurotoxicity test; assay type: toxicity; settings: mouse, in vivo
Outline: (§2)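 Female CF-1 mice (6-8 weeks) given test compound ip in 30% PEG, 5-10 mice/dose. Neurotoxicity scored as failure on the rotorod test. TD50 derived by log10 probit analysis of dose-response data.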

[3] = target: GABA-A receptor; anion channel; assay: Displacement of 35[S]-TBPS from picrotoxinin (GABA-A) receptor of rat neuronal membranes; assay type: cell membranes, Membrane
Outline: (§3)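 Female Sprague-Dawley rat cerebral cortex membranes, washed and held in 50 mM Tris-citrate pH 7.5. 2 nM 35[S]-TBPS in NaBr with test compound, triplicate, 90 min at 25 °C. Filtration and scintillation counting; nonspecific binding with 10 μM TBPS or 100 μM picrotoxinin. IC50 by logistic fit of at least five concentrations; two or three experiments.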

[4] = target: T1, GABA-A receptor; anion channel (Rattus norvegicus) (UniProt O09028+P15431+P18506+P18508+P19969+P20236+P23574+P23576+P28471+P28473+P30191+P62813+P63079+P63138+Q91ZM7+Q9ES14); assay: Percent response relative to current produced by 10 uM GABA in rat hippocampal cells; assay type: functional, cell-based; settings: Hippocampus
[5] = target: T1, GABA-A receptor; anion channel (Rattus norvegicus); assay: Maximum Binding affinity for picrotoxinin (GABA-A) receptor of rat cerebral cortex; assay type: tissue-based; outline: as §1
Mus musculus = assay: Effective dose at which 50% of the mice were protected from clonic seizures induced by pentylenetetrazole (85 mg/kg); assay type: functional
Outline: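 Female CF-1 mice, 6-8 weeks old, dosed ip with test compound in 30% PEG (5-10 mice/dose). Non-convulsant compounds then challenged with PTZ 85 mg/kg given as 0.85% solution in 0.9% NaCl. Mice observed 30 min for seizures.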

[6] = Dose at which 50% of the mice failed the rotarod neurotoxicity test; settings: mouse, in vivo; outline: as §2
[7] = […] dose at which 50% of the mice have clonic convulsions; settings: mouse, in vivo; read-out: CD50 (the source's name)
Outline: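 Female CF-1 mice, 6-8 weeks old; test compound in 30% PEG given ip at 5-10 mice/dose. Animals observed 30 min for clonic seizures after injection. CD50 derived by log10 probit analysis from the number of animals with clonic seizures.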

[8] = target: T1, GABA-A receptor; anion channel (Rattus norvegicus); assay: Percent response relative to current produced by 1 uM GABA in rat hippocampal cells; assay type: functional, cell-based; settings: Hippocampus
Outline: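 Whole-cell patch clamp of hippocampal neurons cultured from 1-day-old female Sprague-Dawley pups, 10-21 days in culture, held at -30 mV, CsCl-based pipette solution. 1 μM GABA with compound (10 mM or 1 mM) applied 2 s. Current expressed relative to the mean of GABA controls before and after; only ±10% recovery kept; mean ± SEM.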

[9] = target: T1, GABA-A receptor; anion channel (Rattus norvegicus); assay: Percent response relative to current produced by 1 uM GABA in rat hippocampal cells; settings: Hippocampus
[10] = target: GABA-A receptor; anion channel; assay: Inhibition of 35[S]-TBPS binding to GABA-A (picrotoxin) receptor of rat neuronal membranes; assay type: cell membranes, Membrane; outline: as §3

CC1(C)CCCC12CCOC2=O (stereo not drawn) showed a Kd [1] of 0.0418 µM, a TD50 [2] of 10 mg/kg and an IC50 [3] of 0.36 µM. The Response [4] was 327% and the Bmax (pM (mg of protein)-1) [5] was 1.
In the case of CC1CCCC12CCOC2=O (stereo not drawn), the Kd [1] is reported as 0.0395 µM, the TD50 [2] is reported as > 500 mg/kg and the IC50 [3] is reported as 0.68 µM. It also gave a Response [4] of 252% and a Bmax (pM (mg of protein)-1) [5] of 0.93.
For C[C@H]1CC12CCOC2=O (stereo partly drawn), the Kd [1] was 0.0441 µM, the ED50 (Mus musculus) was 210 mg/kg and the TD50 [2] was > 300 mg/kg. It also gave an IC50 [3] of 7.17 µM, a Response [4] of 149% and a Bmax (pM (mg of protein)-1) [5] of 1.27.
With C[C@@H]1CC12CCOC2=O (stereo partly drawn) the Kd [1] was 0.0404 µM, the ED50 (Mus musculus) was 259 mg/kg and the TD50 [2] was > 500 mg/kg. For the same molecule, the IC50 [3] was 3.41 µM, the Response [4] was 48% and the Bmax (pM (mg of protein)-1) [5] was 1.14.
For C[C@@H]1CC[C@H](C)C12CCOC2=O (stereo partly drawn), the Kd [1] was 0.0385 µM, the TD50 [6] was > 500 mg/kg and the IC50 [3] was 0.78 µM. For the same molecule, the Response [4] was 198% and the Bmax (pM (mg of protein)-1) [5] was 0.54.
For C[C@H]1CC[C@H](C)C12CCOC2=O, the TD50 [7] was 198 mg/kg, the Response [8] was 80% and the Kd [1] was 0.0356 µM. The IC50 [3] was 0.2 µM and the Bmax (pM (mg of protein)-1) [5] was 1.04.
With O=C1OCCC12CCCC2 the Response [9] was 220%, the Kd [1] was 0.0488 µM and the ED50 (Mus musculus) was 385 mg/kg. It also gave an IC50 [3] of 0.81 µM and a Bmax (pM (mg of protein)-1) [5] of 1.04.
For CCC1(C(C)C)CCOC1=O (stereo not drawn), the Kd [1] was 0.0352 µM, the ED50 (Mus musculus) was 169 mg/kg and the TD50 [2] was > 300 mg/kg. For the same molecule, the IC50 [3] was 0.24 µM, the Response [4] was 222% and the Bmax (pM (mg of protein)-1) [5] was 1.5.
With CCC1(C(C)(C)C)CCOC1=O (stereo not drawn) the TD50 [7] was 133 mg/kg, the Response [8] was 47% and the Kd [1] was 0.0468 µM. The IC50 [3] was 0.31 µM and the Bmax (pM (mg of protein)-1) [5] was 1.54.
With CC1(C)CCOC1=O the ED50 (Mus musculus) was > 500 mg/kg, the TD50 [2] was > 500 mg/kg and the IC50 [10] was 9.2 µM. For the same molecule, the Response [4] was 41%.
For CCC1(CC)CCOC1=O, the Kd [1] was 0.0372 µM, the IC50 [3] was 0.75 µM and the Response [4] was 301%. It also gave a Bmax (pM (mg of protein)-1) [5] of 1.51.
Work on CCC1(C)CCOC1=O (stereo not drawn) yielded a Kd [1] of 0.0807 µM, an IC50 [3] of 2.28 µM and a Response [4] of 170%. It also gave a Bmax (pM (mg of protein)-1) [5] of 1.27.
With O=C1OCCC12CC2 the TD50 [2] was > 500 mg/kg, the IC50 [10] was > 10 µM and the Response [4] was 62%.
For CC(C)C1(C(C)C)CCOC1=O, the TD50 [7] was 137 mg/kg, the Kd [1] was 0.0334 µM and the IC50 [3] was 0.22 µM. The Response [4] was 328% and the Bmax (pM (mg of protein)-1) [5] was 1.49.
CC1(C)CC12CCOC2=O (stereo not drawn) showed a Response [8] of 247%, a Kd [1] of 0.0354 µM and an ED50 (Mus musculus) of 221 mg/kg. It also gave a TD50 [6] of 254 mg/kg, an IC50 [3] of 1.14 µM and a Bmax (pM (mg of protein)-1) [5] of 0.86.
For CC(C)C1(C)CCOC1=O (stereo not drawn), the Response [8] was 116%, the Kd [1] was 0.047 µM and the IC50 [3] was 0.74 µM. It also gave a Bmax (pM (mg of protein)-1) [5] of 0.99.
